Source: ChEMBL document CHEMBL5634114, “Galantamine-memantine hybrids for Alzheimer's disease: The influence of linker rigidity in biological activity and pharmacokinetic properties” (Eur J Med Chem, 2023)
Converted amounts (≈) assume the structure as drawn.

Experiments:
[1] = Metabolic stability in mouse plasma assessed as half life at 2 uM incubated for 2 hrs by LC-MS/MS analysis; format: ADME, cell-free
Summary of the method: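 Compound at 2 µM final (0.5% DMSO) in prewarmed mouse plasma at 37 °C. Samples taken at 0, 5, 15, 30, 60 and 120 min were quenched in cold CH3CN with internal standard, centrifuged, diluted with water and analyzed by LC-MS/MS (MRM, positive ESI). Half-life calculated from the time course.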

[2] = target: Glutamate NMDA receptor; Grin1/Grin2a (Rattus norvegicus, UniProt P35439+Q00959); experiment: Inhibition of NMDA/glycine-activated rat GluN1/Glu2A expressed in xenopus laevis oocytes at -75 mV holding potential by voltage clamp method; format: cell-based, Oocyte
Chain of Glutamate NMDA receptor; Grin1/Grin2a (Q00959 whole entry, other chains not shown): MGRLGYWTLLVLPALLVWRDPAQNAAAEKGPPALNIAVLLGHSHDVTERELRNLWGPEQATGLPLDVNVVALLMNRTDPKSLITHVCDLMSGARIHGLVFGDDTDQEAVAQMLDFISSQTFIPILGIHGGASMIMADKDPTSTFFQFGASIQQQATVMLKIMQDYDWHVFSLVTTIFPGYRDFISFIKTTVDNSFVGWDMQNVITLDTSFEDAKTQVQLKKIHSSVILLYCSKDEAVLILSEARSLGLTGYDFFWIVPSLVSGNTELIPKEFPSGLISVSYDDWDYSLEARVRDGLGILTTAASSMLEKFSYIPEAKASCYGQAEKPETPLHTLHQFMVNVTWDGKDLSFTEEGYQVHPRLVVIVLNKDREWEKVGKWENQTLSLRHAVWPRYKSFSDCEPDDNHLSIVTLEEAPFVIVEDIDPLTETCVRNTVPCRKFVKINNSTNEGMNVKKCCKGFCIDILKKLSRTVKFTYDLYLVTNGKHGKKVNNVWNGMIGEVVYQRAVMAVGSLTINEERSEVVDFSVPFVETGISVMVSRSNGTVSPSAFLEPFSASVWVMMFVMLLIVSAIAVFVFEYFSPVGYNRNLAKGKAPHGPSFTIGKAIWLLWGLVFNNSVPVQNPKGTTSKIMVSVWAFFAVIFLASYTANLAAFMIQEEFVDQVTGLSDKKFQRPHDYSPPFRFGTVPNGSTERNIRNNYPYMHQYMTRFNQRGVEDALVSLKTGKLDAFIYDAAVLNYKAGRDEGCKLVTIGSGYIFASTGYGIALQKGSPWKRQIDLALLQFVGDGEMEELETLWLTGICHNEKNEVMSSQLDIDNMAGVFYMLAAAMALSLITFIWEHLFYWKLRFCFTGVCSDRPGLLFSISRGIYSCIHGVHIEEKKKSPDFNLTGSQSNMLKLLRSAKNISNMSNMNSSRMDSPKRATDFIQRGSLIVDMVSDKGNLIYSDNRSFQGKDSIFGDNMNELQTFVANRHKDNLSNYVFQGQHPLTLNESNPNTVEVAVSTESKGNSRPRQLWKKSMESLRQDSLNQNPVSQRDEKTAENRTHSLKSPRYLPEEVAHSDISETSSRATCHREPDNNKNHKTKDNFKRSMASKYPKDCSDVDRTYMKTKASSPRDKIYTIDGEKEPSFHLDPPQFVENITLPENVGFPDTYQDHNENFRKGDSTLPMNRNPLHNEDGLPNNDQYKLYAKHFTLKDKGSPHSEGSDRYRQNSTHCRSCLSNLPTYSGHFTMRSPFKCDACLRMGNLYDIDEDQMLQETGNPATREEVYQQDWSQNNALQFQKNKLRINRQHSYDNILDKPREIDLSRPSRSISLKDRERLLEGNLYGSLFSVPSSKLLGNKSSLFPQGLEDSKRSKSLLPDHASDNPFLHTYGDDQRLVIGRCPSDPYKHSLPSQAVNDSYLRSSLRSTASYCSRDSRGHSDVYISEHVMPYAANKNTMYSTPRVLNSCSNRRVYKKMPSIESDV
Summary of the method: (§1)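 Xenopus oocytes (stage IV–V) were injected with GluN1 plus GluN2A or GluN1 plus GluN2B cRNA (1:1) and kept 3–4 days at 18 °C. Two-electrode voltage clamp was run in saline with 2 mM CaCl2, pH 7.5. Currents were evoked by 100 µM NMDA plus 10 µM glycine, with compound co-applied at 0.01–100 µM in 10-fold steps. […] The selectivity index is the GluN1/2A IC50 divided by the GluN1/2B IC50.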

Cholinesterase = Cholinesterase (Homo sapiens, UniProt P06276); experiment: Inhibition of human serum BChE using butyrylthiocholine as substrate preincubated for 20 mins followed by substrate addition measured for 3 mins by Ellman's method; format: cell-free
Chain of Cholinesterase (P06276 whole entry): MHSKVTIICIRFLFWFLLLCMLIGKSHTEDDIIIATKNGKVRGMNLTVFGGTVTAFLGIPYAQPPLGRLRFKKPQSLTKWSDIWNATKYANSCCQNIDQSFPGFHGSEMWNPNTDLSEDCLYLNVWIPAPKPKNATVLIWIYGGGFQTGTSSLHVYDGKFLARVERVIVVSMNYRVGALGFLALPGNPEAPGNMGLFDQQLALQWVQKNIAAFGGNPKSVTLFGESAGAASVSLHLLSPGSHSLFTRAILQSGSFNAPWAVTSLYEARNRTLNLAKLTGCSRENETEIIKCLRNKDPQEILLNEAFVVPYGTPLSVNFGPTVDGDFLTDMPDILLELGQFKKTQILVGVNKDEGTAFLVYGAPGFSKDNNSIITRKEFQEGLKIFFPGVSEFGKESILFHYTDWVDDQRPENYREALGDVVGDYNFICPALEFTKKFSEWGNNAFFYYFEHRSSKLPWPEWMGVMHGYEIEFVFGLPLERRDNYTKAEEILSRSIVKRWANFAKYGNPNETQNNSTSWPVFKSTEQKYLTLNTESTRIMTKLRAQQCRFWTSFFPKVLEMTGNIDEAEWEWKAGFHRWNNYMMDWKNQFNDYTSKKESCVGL
Summary of the method: (§2)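 Ellman assay at 37 °C in 0.1 M phosphate buffer pH 8.0 with 340 µM DTNB and 0.02 U/mL enzyme (recombinant human AChE or human serum BChE). Inhibitor at increasing concentrations was preincubated with enzyme for 20 min before adding 550 µM acetylthiocholine (AChE) or butyrylthiocholine (BChE). Absorbance at 412 nm was monitored for 3 min, with a blank lacking enzyme. Triplicates; IC50 from log concentration–inhibition curves; at least two experiments.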

[3] = Metabolic stability in mouse liver microsomes assessed as half life at 5 uM preincubated for 15 mins followed by NADPH/G6P/G6PDH measured for 1 hr by LC-MS/MS analysis; format: ADME, Microsome; settings: time 75 min
Summary of the method: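 Mouse liver microsomes with compound at 5 µM final (0.1% DMSO) in 0.1 M Tris-HCl pH 7.5, preincubated 15 min at 37 °C. NADPH, G6P, G6PDH and MgCl2 were then added and incubation continued for 1 h. Samples at 0, 5, 15, 30 and 60 min were quenched in cold CH3CN with internal standard and analyzed by LC-MS/MS. A no-cofactor microsome control was run at 0 and 60 min.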

[4] = target: Glutamate NMDA receptor; Grin1/Grin2b (Rattus norvegicus, UniProt P35439+Q00960); experiment: Inhibition of NMDA/glycine-activated rat GluN1/Glu2B expressed in xenopus laevis oocytes at -75 mV holding potential by voltage clamp method; format: cell-based, Oocyte; summary of the method: as §1
Chain of Glutamate NMDA receptor; Grin1/Grin2b (Q00960 whole entry, other chains not shown): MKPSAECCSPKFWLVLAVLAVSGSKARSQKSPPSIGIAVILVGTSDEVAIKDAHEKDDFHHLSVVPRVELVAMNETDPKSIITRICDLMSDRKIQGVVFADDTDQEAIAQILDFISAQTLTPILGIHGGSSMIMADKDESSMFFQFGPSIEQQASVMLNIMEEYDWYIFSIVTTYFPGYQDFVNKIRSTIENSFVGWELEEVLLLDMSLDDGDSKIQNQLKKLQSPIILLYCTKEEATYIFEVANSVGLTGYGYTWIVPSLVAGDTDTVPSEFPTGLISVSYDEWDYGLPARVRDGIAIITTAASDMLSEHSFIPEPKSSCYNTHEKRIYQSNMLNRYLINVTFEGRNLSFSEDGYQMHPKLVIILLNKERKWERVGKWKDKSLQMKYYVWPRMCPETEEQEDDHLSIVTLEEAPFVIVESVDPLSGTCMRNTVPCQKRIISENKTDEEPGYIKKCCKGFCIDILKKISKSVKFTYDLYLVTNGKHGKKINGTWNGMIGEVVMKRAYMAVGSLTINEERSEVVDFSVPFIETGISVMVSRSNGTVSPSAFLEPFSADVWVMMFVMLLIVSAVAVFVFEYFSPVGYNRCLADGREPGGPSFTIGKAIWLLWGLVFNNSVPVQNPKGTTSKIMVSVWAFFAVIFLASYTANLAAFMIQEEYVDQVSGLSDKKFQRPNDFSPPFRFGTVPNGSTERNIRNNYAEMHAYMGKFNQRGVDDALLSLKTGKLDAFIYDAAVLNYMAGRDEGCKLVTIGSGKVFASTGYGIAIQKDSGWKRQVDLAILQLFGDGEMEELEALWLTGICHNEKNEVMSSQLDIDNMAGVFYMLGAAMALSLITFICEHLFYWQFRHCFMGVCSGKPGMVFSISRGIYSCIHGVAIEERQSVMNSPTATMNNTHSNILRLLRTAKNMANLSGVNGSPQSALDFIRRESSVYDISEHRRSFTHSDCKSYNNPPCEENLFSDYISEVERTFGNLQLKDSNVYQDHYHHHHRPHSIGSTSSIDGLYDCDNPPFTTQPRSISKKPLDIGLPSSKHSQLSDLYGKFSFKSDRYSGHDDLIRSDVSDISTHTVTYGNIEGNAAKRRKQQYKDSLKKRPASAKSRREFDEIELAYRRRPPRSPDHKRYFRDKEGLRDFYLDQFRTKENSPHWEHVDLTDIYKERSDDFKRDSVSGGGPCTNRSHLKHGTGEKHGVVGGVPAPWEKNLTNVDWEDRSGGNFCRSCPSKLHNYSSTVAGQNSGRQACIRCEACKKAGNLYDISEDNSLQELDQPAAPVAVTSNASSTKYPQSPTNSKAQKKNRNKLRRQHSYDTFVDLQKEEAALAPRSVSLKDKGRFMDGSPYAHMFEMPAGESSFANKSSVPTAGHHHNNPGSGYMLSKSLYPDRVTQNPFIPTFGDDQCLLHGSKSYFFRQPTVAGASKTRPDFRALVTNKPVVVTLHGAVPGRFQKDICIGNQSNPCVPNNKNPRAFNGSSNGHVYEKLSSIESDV

[5] = AUC in CD-1 mouse at 3 mg/kg, iv measured for 240 mins; format: ADME, organism-based; settings: in vivo
Summary of the method: (§3)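 Male CD1 mice (22–24 g) dosed IV at 3 mg/kg in PEG400/Tween 80/saline 10/10/80 v/v. Three animals per time point. Blood taken at 0, 5, 30, 60, 120 and 240 min. Plasma extracted with cold CH3CN plus internal standard and quantified by LC-MS/MS (MRM) against a 1 nM–10 µM calibration curve in blank plasma. Parameters were obtained by fitting the plasma concentration–time profile.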

Rattus norvegicus = organism: Rattus norvegicus; experiment: Selectivity index, ratio of IC50 for NMDA/glycine-activated rat GluN1/Glu2A expressed in xenopus laevis oocytes to IC50 for NMDA/glycine-activated rat GluN1/Glu2B expressed in xenopus laevis oocytes; format: cell-based; summary of the method: as §1
[6] = Metabolic stability in mouse liver microsomes assessed as half life at 5 uM preincubated for 15 mins followed by UDPGA/D-saccharic acid lactone measured for 1 hr by LC-MS/MS analysis; format: ADME, Microsome; settings: time 75 min
Summary of the method: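 Mouse liver microsomes with alamethicin and compound at 5 µM final (0.1% DMSO) in 0.1 M Tris-HCl pH 7.5, preincubated 15 min at 37 °C. UDPGA, p-saccharic acid lactone and MgCl2 were then added and incubation continued for 1 h. Samples at 0, 5, 15, 30 and 60 min were quenched in cold CH3CN with internal standard and analyzed by LC-MS/MS. A no-cofactor control was run at 0 and 60 min.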

[7] = Clearance in CD-1 mouse at 3 mg/kg, iv measured for 240 mins; format: ADME, organism-based; settings: in vivo; summary of the method: as §3
[8] = Drug concentration in brain of in CD-1 mouse at 3 mg/kg, iv measured for 30 mins; format: ADME, organism-based; settings: read-out: Ct
Summary of the method: (§4)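 Male CD1 mice dosed IV at 3 mg/kg in PEG400/Tween 80/saline 10/10/80. Three mice per time point. Whole brains were homogenized in 4 vol PBS:protease inhibitor (100:1), extracted with cold CH3CN plus internal standard and measured by LC-MS/MS (MRM) against a 1 nM–10 µM calibration in naïve brain homogenate. Levels were normalized per 100 mg brain/mL, with protein content checked by BCA.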

[9] = Drug concentration in brain of in CD-1 mouse at 3 mg/kg, iv measured for 120 mins; format: ADME, organism-based; settings: read-out: Ct; summary of the method: as §4
[10] = Tmax in CD-1 mouse at 3 mg/kg, iv measured for 240 mins; format: ADME, organism-based; settings: in vivo; summary of the method: as §3
[11] = Drug concentration in brain of in CD-1 mouse at 3 mg/kg, iv measured for 60 mins; format: ADME, organism-based; settings: read-out: Ct; summary of the method: as §4
[12] = Aqueous kinetic solubility in PBS at 250 uM incubated for 24 hrs […]; format: physicochemical; settings: read-out: Kinetic_solubility
[13] = Half life in CD-1 mouse at 3 mg/kg, iv measured for 240 mins; format: ADME, organism-based; settings: in vivo; summary of the method: as §3
[14] = Volume of distribution in CD-1 mouse at 3 mg/kg, iv measured for 240 mins; format: ADME, organism-based; settings: in vivo; summary of the method: as §3
[15] = Cmax in CD-1 mouse at 3 mg/kg, iv measured for 240 mins; format: ADME, organism-based; settings: in vivo; summary of the method: as §3
[16] = Drug concentration in brain of in CD-1 mouse at 3 mg/kg, iv measured for 240 mins; format: ADME, organism-based; settings: read-out: Ct; summary of the method: as §4
Acetylcholinesterase = Acetylcholinesterase (Homo sapiens, UniProt P22303); experiment: Inhibition of recombinant human AChE using acetylthiocholine as substrate preincubated for 20 mins followed by substrate addition measured for 3 mins by Ellman's method; summary of the method: as §2
Chain of Acetylcholinesterase (P22303 whole entry): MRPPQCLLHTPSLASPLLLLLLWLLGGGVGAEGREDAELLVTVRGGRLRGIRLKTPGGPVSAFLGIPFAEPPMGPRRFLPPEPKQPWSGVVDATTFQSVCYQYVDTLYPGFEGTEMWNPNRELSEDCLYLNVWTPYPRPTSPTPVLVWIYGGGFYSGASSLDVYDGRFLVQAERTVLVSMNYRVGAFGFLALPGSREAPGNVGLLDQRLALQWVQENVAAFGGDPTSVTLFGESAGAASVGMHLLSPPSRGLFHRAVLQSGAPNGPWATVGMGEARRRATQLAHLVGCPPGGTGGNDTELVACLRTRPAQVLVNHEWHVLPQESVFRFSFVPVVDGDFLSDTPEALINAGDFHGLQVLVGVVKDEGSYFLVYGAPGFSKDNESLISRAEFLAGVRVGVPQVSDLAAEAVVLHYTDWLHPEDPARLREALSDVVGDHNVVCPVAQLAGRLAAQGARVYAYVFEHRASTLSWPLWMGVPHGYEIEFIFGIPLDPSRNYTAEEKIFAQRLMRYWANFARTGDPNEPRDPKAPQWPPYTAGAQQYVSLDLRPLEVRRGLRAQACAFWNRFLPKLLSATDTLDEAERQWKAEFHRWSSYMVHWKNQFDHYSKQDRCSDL

SMILES: COc1ccc2c3c1O[C@H]1C[C@@H](O)C=C[C@@]31CCN(CCCCNC13CC4CC(C)(CC(C)(C4)C1)C3)C2
- half-life at 2 µM [1]: 1.62 h
- IC50 [2]: 5740 nM
- IC50 (Cholinesterase): 1770 nM
- half-life at 5 µM [3]: > 1 h
- IC50 [4]: 1450 nM
- AUC at 4 h [5]: 290 ng·h/mL
- Ratio IC50 (Rattus norvegicus): 4
- half-life at 5 µM [6]: > 1 h
- clearance [7]: 43 mL/min/kg
- concentration at 0.5 h [8]: 95 ng/g
- concentration at 2 h [9]: 70 ng/g
- Tmax [10]: 5 min
- concentration at 1 h [11]: 115 ng/g
- solubility kinetic at 24 h, 250 µM [12]: 242 µM (≈ 123 µg/mL)
- half-life [13]: 20.8 h
- Vd [14]: 78 L/kg
- Cmax [15]: 208 ng/mL
- concentration at 4 h [16]: 310 ng/g
- IC50 (Acetylcholinesterase): 1130 nM

SMILES: COc1ccc2c3c1O[C@H]1C[C@@H](O)C=C[C@@]31CCN(CC#CCNC13CC4CC(C)(CC(C)(C4)C1)C3)C2
- half-life at 2 µM [1]: > 2 h
- IC50 [2]: 11600 nM
- IC50 (Cholinesterase): 5080 nM
- half-life at 5 µM [3]: < 0.0833 h
- IC50 [4]: 15500 nM
- Ratio IC50 (Rattus norvegicus): 0.75
- solubility kinetic at 24 h, 250 µM [12]: 230 µM (≈ 116 µg/mL)
- IC50 (Acetylcholinesterase): 762 nM

SMILES: COc1ccc2c3c1O[C@H]1C[C@@H](O)C=C[C@@]31CCN(C/C=C/CNC13CC4CC(C)(CC(C)(C4)C1)C3)C2
- half-life at 2 µM [1]: > 2 h
- IC50 [2]: 14500 nM
- IC50 (Cholinesterase): 421 nM
- half-life at 5 µM [3]: 0.75 h
- IC50 [4]: 1320 nM
- AUC at 4 h [5]: 280 ng·h/mL
- Ratio IC50 (Rattus norvegicus): 11
- half-life at 5 µM [6]: > 1 h
- clearance [7]: 161 mL/min/kg
- concentration at 0.5 h [8]: 281 ng/g
- concentration at 2 h [9]: 243 ng/g
- Tmax [10]: 5 min
- concentration at 1 h [11]: 256 ng/g
- solubility kinetic at 24 h, 250 µM [12]: 237 µM (≈ 120 µg/mL)
- half-life [13]: 1.37 h
- Vd [14]: 19 L/kg
- Cmax [15]: 202 ng/mL
- concentration at 4 h [16]: 96 ng/g
- IC50 (Acetylcholinesterase): 115 nM
